# Sampled rows, rich in hits. Any-hit rate of the full collection: about 1.6%.
# Tb MetRS inh: Trypanosoma brucei MetRS inhibition; 0.4% of 360,000 active; AID 624268; inhibition, % at 11.9 µM; purified T. brucei MetRS, ATP depletion, Kinase-Glo luminescence;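 active means inhibition above a per-plate cutoff of the control wells' mean inhibition plus 3 SD, cut at about 5.5% in these data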;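 further: 0% = DMSO wells median and 100% = median of wells with control inhibitor compound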
#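 Test system: purified T. brucei MetRS enzyme. Also added: ATP, methionine and E. coli bulk tRNA substrates. Compound: 11.9 µM single point. Schedule: 15 min enzyme-compound preincubation, 2 h reaction, 10 min detection, 25 °C. Signal: luciferase luminescence of residual ATP, Kinase-Glo. Evaluation: percent inhibition versus plate control medians. Controls: DMSO wells, low control.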
# 14-3-3 Bad inh: disrupts binding of bovine 14-3-3 zeta to phospho-Bad peptide; inhibition, % at 21.7 µM; 0.71% of 220,000 active; P63103; AID 781; TR-FRET 14-3-3zeta/Dy647-pBad peptide displacement, 1 h;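 active means inhibition above about 70%, limit read from the data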;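 further: 0% = full 14-3-3 plus peptide FRET controls and 100% = background without 14-3-3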
# UBC9 SUMO inh: blocks human SUMOylation mediated by UBC9; 0.36% of 290,000 active; P63279; inhibition, % at 35 µM; HTRF SUMOylation assay, SAE1/SAE2 + UBC9, in vitro; AID 2006; in the data active means inhibition above about 50%, passing the limit was not always enough
# NCF1 inh: p47phox (human) inhibition; AID 1274; inhibition, % at 24.7 µM; p47phox/p22phox peptide binding, fluorescence polarization, 2 h; 0.53% of 220,000 active;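 active means inhibition above about 30%, limit read from the data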;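 further: 0% = p47phox with labelled peptide and 100% = labelled peptide alone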
# eIF4E-4G inh: blocks eIF4E binding to eIF4G; TR-FRET eIF4E-eIF4GI(517-606) binding, 2 h; inhibition, % at 21.7 µM; 0.37% of 220,000 active;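 active means inhibition above about 30%, limit read from the data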;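 further: 0% = full FRET control wells and 100% = background wells lacking eIF4GI fragment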
# p97 ATPase inh: blocks human p97 ATPase activity; 0.42% of 220,000 active; recombinant p97 ATPase, Kinase-Glo ATP luminescence, 3 h; AID 1481; P55072; inhibition, % at 8 µM;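 further: 0% = DMSO vehicle and 100% = wells lacking enzyme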
# Target sequence (P55072 whole entry, looked up): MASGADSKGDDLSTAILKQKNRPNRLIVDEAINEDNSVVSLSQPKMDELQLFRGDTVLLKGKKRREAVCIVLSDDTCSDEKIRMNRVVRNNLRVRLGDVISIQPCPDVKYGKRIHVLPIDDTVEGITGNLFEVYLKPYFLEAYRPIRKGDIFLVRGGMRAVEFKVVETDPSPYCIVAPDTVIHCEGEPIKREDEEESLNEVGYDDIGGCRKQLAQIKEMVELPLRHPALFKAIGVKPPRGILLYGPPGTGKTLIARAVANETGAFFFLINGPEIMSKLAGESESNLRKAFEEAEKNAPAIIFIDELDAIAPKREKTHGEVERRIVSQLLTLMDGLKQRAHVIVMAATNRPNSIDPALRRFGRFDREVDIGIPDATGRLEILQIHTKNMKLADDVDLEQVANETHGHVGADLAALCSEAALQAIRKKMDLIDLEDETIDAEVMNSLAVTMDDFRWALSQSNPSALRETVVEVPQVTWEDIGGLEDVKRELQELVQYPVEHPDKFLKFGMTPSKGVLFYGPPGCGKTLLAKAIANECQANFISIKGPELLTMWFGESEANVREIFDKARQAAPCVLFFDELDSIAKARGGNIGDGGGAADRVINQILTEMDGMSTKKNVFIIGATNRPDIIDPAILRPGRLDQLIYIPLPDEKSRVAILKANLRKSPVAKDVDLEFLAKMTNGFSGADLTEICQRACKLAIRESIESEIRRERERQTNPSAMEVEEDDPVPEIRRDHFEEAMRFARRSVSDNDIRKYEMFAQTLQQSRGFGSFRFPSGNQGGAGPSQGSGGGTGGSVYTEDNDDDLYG
# TbMetRS confirm: Trypanosoma brucei MetRS inhibition confirmed | 93% of 1,400 active | inhibition, % at 11.9 µM | T. brucei MetRS enzyme, luminescence (ATP depletion) | shares compounds with Tb MetRS inh; in the data active means inhibition above about 7%
# Jurkat cytotox: kills Jurkat cells in T. brucei MetRS counterscreen; inhibition, % at 8.3 µM; 12% of 1,400 active; Jurkat cells viability, ATP luminescence; shares compounds with Tb MetRS inh;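 further: 0% = vehicle and 100% = reference inhibitor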
# Tb MetRS inh FP: inhibits T. brucei methionyl tRNA synthetase in orthogonal FP test | shares compounds with Tb MetRS inh | purified T. brucei MetRS, fluorescence polarization | inhibition, % at 11.9 µM | 44% of 1,400 active | AID 651607; in the data active means inhibition above about 17%;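 further: 0% = vehicle wells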
# Active calls of the source: *; / = no result given. Unless noted, no stated cut-off is given here; in the data, active means inhibition above about 15%; inactive means the rest.
SMILES,Tb MetRS inh,14-3-3 Bad inh,UBC9 SUMO inh,NCF1 inh,eIF4E-4G inh,p97 ATPase inh,TbMetRS confirm,Jurkat cytotox,Tb MetRS inh FP
CCO[C@@H]1OC(C(=O)NCc2nc3ccccc3[nH]2)=C[C@H](c2ccccc2)[C@H]1CCCO,8.6*,-1.4,-5.2,-0.6,-1.0,7.5,38.4*,-0.9,19.6*
COc1ccc(OC)c2c1C(=O)CC2C (centres undefined),-0.2,/,/,/,/,/,/,/,/
COc1ccccc1OC(=O)Oc1ccccc1OC,0.1,/,/,/,/,/,/,/,/
NS(=O)(=O)c1cccc(NC(=O)Cc2ccc(Cl)c(Cl)c2)c1,11.9*,-12.2,-15.3,0.9,0.5,5.6,19.1*,5.9,11.8
CC1CCCCC1NC(=O)c1ccc(-n2cncn2)c([N+](=O)[O-])c1 (centres undefined),36.7*,/,/,/,/,/,73.2*,-6.8,41.2*
O=C(CNS(=O)(=O)c1ccc([N+](=O)[O-])cc1)N/N=C/c1ccc(O)cc1O,15.5*,/,7.4,/,/,/,36.2*,46.1*,22.0*
CN(c1cccc(Cl)c1)S(=O)(=O)c1cccc(C(=O)Nc2nc3ccccc3[nH]2)c1,33.0*,2.9,-11.7,-14.8,2.9,2.9,44.1*,67.9*,21.9*
COc1cccc(C2c3[nH]c4ccccc4c3C[C@H]3C(=O)N(CCCCCO)CC(=O)N23)c1 (some centres undefined),10.0*,/,-10.1,/,/,/,20.5*,10.1,0.9
O=C(CSc1nc2ccc(Cl)cc2[nH]1)NCc1ccco1,8.3*,-5.4,-5.3,-12.8,11.3,5.7,13.0*,8.3,2.0
CCCCCCCCN1C(=O)[C@H](CC(=O)NCc2cccc(C(F)(F)F)c2)C[C@@]2(C(=O)OCC)CCCC=C12,0.1,/,/,/,/,/,/,/,/
COc1cc(CN2CCN(Cc3ccccc3C(F)(F)F)CC2)cc(OC)c1OC,1.7,/,-17.7,/,/,/,/,/,/
O=C(NNC(=O)c1cc(-c2ccncc2)nc2ccccc12)Nc1ccc(F)cc1,20.4*,/,-2.7,/,/,/,39.3*,-1.9,18.9*
CN(C)c1cc(Cl)c2nonc2c1N,5.7*,-5.9,/,8.8,-2.8,6.7,3.6,0.1,2.0
Cc1ccc(Nc2nc3ccccc3[nH]2)nc1,8.1*,-2.3,-4.4,-11.2,1.5,3.5,25.7*,-1.2,13.3
Cc1ccc2[nH]c3nc(SCC#N)nnc3c2c1,2.5,/,15.7,/,/,/,/,/,/
COC(=O)C[C@H]1C=C[C@H](NC(=O)c2cccc(F)c2)[C@@H](CO)O1,-1.0,/,/,/,/,/,/,/,/
O=[N+]([O-])c1ccc(N2CCN(c3ccccc3O)CC2)c(Cl)c1,7.0*,-13.8,-21.0,-4.9,10.7,-2.9,12.1*,18.3*,0.9
CCn1c(SCC(=O)N/N=C/C=C/c2ccco2)nc2ccccc21,0.3,-10.3,15.5,-8.7,-1.9,-2.5,/,/,/
Nc1cc2nc[nH]c2cc1N,6.3*,92.2*,6.7,16.4,35.7*,9.0,10.0*,-7.1,3.8
CSc1ccccc1-c1nc(-c2ccncc2)no1,-1.0,/,20.1,/,/,/,/,/,/
Clc1ccc(OCCCN2CCCCC2)c(Br)c1,17.1*,41.9,2.2,-6.9,4.2,0.0,28.3*,3.4,11.1
Cc1cccc(CN2CCN(Cc3nc4c(s3)CCCC4)CC2CCO)n1 (centres undefined),-0.4,-8.3,13.8,13.1,-2.1,-0.9,/,/,/
Cc1ccc(SCc2nc3ccccc3n2CC(=O)Nc2ccc(Cl)cc2)cc1,16.7*,-3.8,-23.0,0.6,-7.8,0.7,21.8*,2.4,89.4*
O=c1cc(CSc2ccc(Cl)cc2)[nH]c2[nH]n(-c3ccccc3)c(=O)c12,8.5*,-5.4,27.4,-2.2,-3.9,1.4,26.2*,17.0*,6.9
O=C(/C(=C/c1ccc(Cl)cc1)c1nc2ccccc2[nH]1)c1ccccc1,6.6*,3.8,9.9,7.2,-4.9,5.2,2.6,97.5*,4.5
SMILES,Tb MetRS inh,14-3-3 Bad inh,UBC9 SUMO inh,NCF1 inh,eIF4E-4G inh,p97 ATPase inh,TbMetRS confirm,Jurkat cytotox,Tb MetRS inh FP
CCN1CCN(CCCOc2ccc(Cl)cc2Br)CC1,7.7*,46.5,1.5,1.7,0.9,2.1,12.5*,7.8,5.8
O=C(Cn1cnc2ccccc21)NCc1ccccc1,0.5,-5.4,-5.2,-1.5,-0.4,-3.2,/,/,/
COc1ccccc1N(C(C)=O)c1nc(C)cc(C)c1C#N,-0.8,2.9,10.3,-5.4,-5.3,5.4,/,/,/
CN(CC(=O)Nc1ccc(Cl)cc1)C(=O)CCC1CCCC1,6.7*,/,6.0,/,/,/,52.4*,6.6,20.0*
O=C(NCc1cc(Cl)cc(Cl)c1)c1csc([C@@H]2C[C@H](O)[C@@H](CO)O2)n1,22.2*,/,/,/,/,/,59.8*,-2.0,34.6*
O=C(Nc1ccc(Cl)cc1)c1ccc(-n2cncn2)c([N+](=O)[O-])c1,42.3*,0.2,0.8,-13.0,1.5,0.8,62.1*,8.7,33.0*
Cc1ccc(-c2nnc(Nc3ccc4c(c3)OCO4)c3ccccc23)cc1S(N)(=O)=O,0.3,-5.2,-9.7,-35.5,-6.2,5.9,/,/,/
O=C(CCCSc1ccc(Cl)cc1)Nc1ccccc1O,18.3*,/,-4.7,/,/,/,37.5*,11.5,23.9*
COc1cccc(C2CC(c3ccc(Cl)cc3Cl)Nc3nc(N)nn32)c1 (centres undefined),8.3*,-11.6,12.7,-8.8,9.3,-4.1,13.2*,4.5,5.3
Cc1ccc(C(=O)NNC(=O)c2ccc(-n3cncn3)c([N+](=O)[O-])c2)cc1,10.6*,/,/,/,/,/,41.3*,-6.3,19.9*
CCCCNc1nccnc1-c1cccc(C=O)c1,0.0,/,/,/,/,/,/,/,/
CCOc1ccc(OCCC(=O)N(CCOC)c2c(N)n(Cc3ccccc3)c(=O)[nH]c2=O)cc1,-0.4,/,/,/,/,/,/,/,/
Cc1ccc(S(=O)(=O)N2CCCCC2)cc1C(=O)NCc1ccccn1,0.2,/,0.3,/,/,/,/,/,/

# Screening data: PubChem, several laboratories
